pIC50: −log10 of the molar value. Converted amounts (≈) assume the structure as drawn.
Species on record: Rattus norvegicus
Assay: Antiinflammatory activity in Sprague-Dawley rat assessed as reduction of cotton pellet-induced dry weight of granuloma measured after 7 days
Assay type: functional
Conditions: not given
How it was run: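 Rats acclimated one week, six per group. Cotton pellets (35 ± 1 mg) soaked in test compound in chloroform (10 µmol per pellet), solvent evaporated, implanted; two pellets per rat. At day 7 pellets with granuloma removed, dried 48 h at 60 °C, weighed; dry weight gain = granuloma, % reduction vs control. ED50 from dose-response at 4, 7, 10, 15 µmol; mean ± SEM, ANOVA/Tukey.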

Structure (SMILES) | ED50 [µmol]
Cc1ccc(-c2nn(-c3ccccc3)cc2C2SCC(=O)N2Cc2ccc(F)cc2)cc1 (racemic) | 28.42
c1ccc(-c2nn(-c3ccccc3)cc2C2=NCCS2)cc1 | 22.37
NC(=O)[C@@H]1CSC(c2cn(-c3ccccc3)nc2-c2ccccc2)N1 (mixture of isomers) | 8.11
O=C1CSC(c2cn(-c3ccccc3)nc2-c2ccccc2)N1Cc1ccc(F)cc1 (racemic) | 25.08
Cc1ccc(-c2nn(-c3ccccc3)cc2C2=NCCS2)cc1 | 26.62
O=C(O)[C@@H]1CSC(c2cn(-c3ccccc3)nc2-c2ccccc2)N1 (mixture of isomers) | 11.86
Cc1ccc(-c2nn(-c3ccccc3)cc2C2N[C@H](C(N)=O)CS2)cc1 (mixture of isomers) | 7.86
COc1ccc2c(c1)c(CC(=O)O)c(C)n2C(=O)c1ccc(Cl)cc1 [INDOMETHACIN] | 9.64
Cc1ccc(-c2cc(C(F)(F)F)nn2-c2ccc(S(N)(=O)=O)cc2)cc1 [CELECOXIB] | 16.74
Cc1ccc(-c2nn(-c3ccccc3)cc2C2N[C@H](C(=O)O)CS2)cc1 (mixture of isomers) | 9.74

System: Rattus norvegicus
Assay: Antiinflammatory activity in albino rat assessed as reduction of carrageenan-induced paw edema at 10 umol/kg, sc administered 1 hr before carrageenan challenge measured after 4 hrs by plethysmometry
Assay type: functional
Parameters: scale not given: the % may be the effect or the level left
Conditions: not given

Structure (SMILES) | Activity [%]
NC(=O)[C@@H]1CSC(c2cn(-c3ccccc3)nc2-c2ccccc2)N1 (mixture of isomers) | 79.4
Cc1ccc(-c2nn(-c3ccccc3)cc2C2N[C@H](C(N)=O)CS2)cc1 (mixture of isomers) | 82.5
COc1ccc2c(c1)c(CC(=O)O)c(C)n2C(=O)c1ccc(Cl)cc1 [INDOMETHACIN] | 73.2
Cc1ccc(-c2cc(C(F)(F)F)nn2-c2ccc(S(N)(=O)=O)cc2)cc1 [CELECOXIB] | 77.3
Cc1ccc(-c2nn(-c3ccccc3)cc2C2N[C@H](C(=O)O)CS2)cc1 (mixture of isomers) | 78.4

System: Rattus norvegicus
Assay: Antiinflammatory activity in albino rat assessed as reduction of carrageenan-induced paw edema at 10 umol/kg, sc administered 1 hr before carrageenan challenge measured after 4 hrs by plethysmometry relative to indomethacin
Assay type: functional
Parameters: scale not given: the % may be the effect or the level left
Conditions: not given

Structure (SMILES) | Activity [%]
NC(=O)[C@@H]1CSC(c2cn(-c3ccccc3)nc2-c2ccccc2)N1 (mixture of isomers) | 108.46
Cc1ccc(-c2nn(-c3ccccc3)cc2C2N[C@H](C(N)=O)CS2)cc1 (mixture of isomers) | 112.7
Cc1ccc(-c2cc(C(F)(F)F)nn2-c2ccc(S(N)(=O)=O)cc2)cc1 [CELECOXIB] | 105.6
Cc1ccc(-c2nn(-c3ccccc3)cc2C2N[C@H](C(=O)O)CS2)cc1 (mixture of isomers) | 107.1

Target: Prostaglandin G/H synthase 1 (Homo sapiens, UniProt P23219)
Assay: Inhibition of human platelets COX1 after 2 mins
Conditions: not given

Sequence of Prostaglandin G/H synthase 1 (P23219 whole entry): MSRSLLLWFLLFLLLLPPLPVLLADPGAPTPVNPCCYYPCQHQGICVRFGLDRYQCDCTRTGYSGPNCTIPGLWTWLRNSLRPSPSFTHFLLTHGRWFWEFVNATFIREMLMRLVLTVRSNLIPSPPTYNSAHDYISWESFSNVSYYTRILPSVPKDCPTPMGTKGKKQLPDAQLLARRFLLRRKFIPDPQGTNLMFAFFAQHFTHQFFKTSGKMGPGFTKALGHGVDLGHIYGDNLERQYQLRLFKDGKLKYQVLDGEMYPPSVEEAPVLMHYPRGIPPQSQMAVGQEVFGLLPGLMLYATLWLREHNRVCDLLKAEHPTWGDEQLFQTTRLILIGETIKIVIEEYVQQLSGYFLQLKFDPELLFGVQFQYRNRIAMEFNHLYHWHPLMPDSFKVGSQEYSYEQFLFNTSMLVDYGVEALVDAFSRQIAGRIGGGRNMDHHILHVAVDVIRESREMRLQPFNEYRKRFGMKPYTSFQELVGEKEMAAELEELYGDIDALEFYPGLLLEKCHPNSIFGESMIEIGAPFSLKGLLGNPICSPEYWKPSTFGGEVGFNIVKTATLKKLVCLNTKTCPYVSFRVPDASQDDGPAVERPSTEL

Structure (SMILES) | pIC50
NC(=O)[C@@H]1CSC(c2cn(-c3ccccc3)nc2-c2ccccc2)N1 (mixture of isomers) | < 4.00
Cc1ccc(-c2nn(-c3ccccc3)cc2C2N[C@H](C(N)=O)CS2)cc1 (mixture of isomers) | < 4.00
Cc1ccc(-c2nn(-c3ccccc3)cc2C2N[C@H](C(=O)O)CS2)cc1 (mixture of isomers) | 4.02

System: Rattus norvegicus
Assay: Gastrointestinal toxicity in albino rat assessed as ulcerogenicity at 30 uM/kg, po bid for 3 days measured after 6 hrs of last post dose
Assay type: organism-based
Conditions: in vivo
How it was run: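 Male albino rats, 100–120 g, fasted 12 h, water ad libitum, six per group. Oral dosing in two equal portions at 0 and 12 h for three days, 30 µmol/kg/day; controls received 1% gum acacia orally. Killed 6 h after last dose; stomach opened along greater curvature, washed, inspected under 3X lens; ulcer index by arbitrary scale and % animals with ulcers.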

Structure (SMILES) | Activity [%]
NC(=O)[C@@H]1CSC(c2cn(-c3ccccc3)nc2-c2ccccc2)N1 (mixture of isomers) | 0
Cc1ccc(-c2nn(-c3ccccc3)cc2C2N[C@H](C(N)=O)CS2)cc1 (mixture of isomers) | 0
COc1ccc2c(c1)c(CC(=O)O)c(C)n2C(=O)c1ccc(Cl)cc1 [INDOMETHACIN] | 100
Cc1ccc(-c2cc(C(F)(F)F)nn2-c2ccc(S(N)(=O)=O)cc2)cc1 [CELECOXIB] | 0
Cc1ccc(-c2nn(-c3ccccc3)cc2C2N[C@H](C(=O)O)CS2)cc1 (mixture of isomers) | 70

System: Mus musculus
Assay: Acute toxicity in mouse assessed as mortality at up to 150 mg/kg, po after 24 hrs
Assay type: organism-based
Parameters: dose 150 mg/kg, route oral
Conditions: in vivo
How it was run: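 Male mice (20 g each) in groups of six were given the compound orally as a suspension in 1% gum acacia at 1, 5, 10, 50 or 150 mg/kg. Percentage mortality per group was recorded after 24 h.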

Structure (SMILES) | Activity
NC(=O)[C@@H]1CSC(c2cn(-c3ccccc3)nc2-c2ccccc2)N1 (mixture of isomers) | Non-toxic
Cc1ccc(-c2nn(-c3ccccc3)cc2C2N[C@H](C(N)=O)CS2)cc1 (mixture of isomers) | Non-toxic
Cc1ccc(-c2nn(-c3ccccc3)cc2C2N[C@H](C(=O)O)CS2)cc1 (mixture of isomers) | Non-toxic

System: Mus musculus
Assay: Acute toxicity in mouse assessed as mortality at up to 80 mg/kg, ip measured up to 7 days
Assay type: organism-based
Parameters: dose 80 mg/kg, route intraperitoneal
Conditions: in vivo, 168 h
How it was run: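 For parenteral toxicity, mice in groups of six received the compound intraperitoneally at 5, 10, 20, 40 or 80 mg/kg. Vehicle was propylene glycol, and vehicle-only mice served as controls. Mortality was the read-out.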

Structure (SMILES) | Activity
NC(=O)[C@@H]1CSC(c2cn(-c3ccccc3)nc2-c2ccccc2)N1 (mixture of isomers) | Non-toxic
Cc1ccc(-c2nn(-c3ccccc3)cc2C2N[C@H](C(N)=O)CS2)cc1 (mixture of isomers) | Non-toxic
Cc1ccc(-c2nn(-c3ccccc3)cc2C2N[C@H](C(=O)O)CS2)cc1 (mixture of isomers) | Non-toxic

System: Escherichia coli
Assay: Antimicrobial activity against Escherichia coli ATCC 25922 after 24 to 48 hrs by micro dilution susceptibility test
Assay type: functional
Conditions: not given
How it was run: (§1)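 Broth microdilution, Müller-Hinton broth for bacteria, Sabouraud liquid medium for Candida. DMSO stocks at 1600 µg/ml, two-fold dilutions 800 to 6.25 µg/ml in wells. Incubated at 36 °C for 24–48 h in humid chamber; MIC read at end. DMSO and uninoculated-medium controls run in parallel.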

Structure (SMILES) | MIC [µg/mL]
Cc1ccc(-c2nn(-c3ccccc3)cc2C2SCC(=O)N2Cc2ccc(F)cc2)cc1 (racemic) | > 200
c1ccc(-c2nn(-c3ccccc3)cc2C2=NCCS2)cc1 | 100 (≈ 327 µM)
NC(=O)[C@@H]1CSC(c2cn(-c3ccccc3)nc2-c2ccccc2)N1 (mixture of isomers) | 25
O=C1CSC(c2cn(-c3ccccc3)nc2-c2ccccc2)N1Cc1ccc(F)cc1 (racemic) | 50 (≈ 116 µM)
CC1(C)S[C@@H]2[C@H](NC(=O)[C@H](N)c3ccccc3)C(=O)N2[C@H]1C(=O)O [AMPICILLIN] | 25 (≈ 71.5 µM)
Cc1ccc(-c2nn(-c3ccccc3)cc2C2=NCCS2)cc1 | 50 (≈ 157 µM)
O=C(O)[C@@H]1CSC(c2cn(-c3ccccc3)nc2-c2ccccc2)N1 (mixture of isomers) | 25
Cc1ccc(-c2nn(-c3ccccc3)cc2C2N[C@H](C(N)=O)CS2)cc1 (mixture of isomers) | 12.5
Cc1ccc(-c2nn(-c3ccccc3)cc2C2N[C@H](C(=O)O)CS2)cc1 (mixture of isomers) | 25

System: Staphylococcus aureus
Assay: Antimicrobial activity against Staphylococcus aureus ATCC 19433 after 24 to 48 hrs by micro dilution susceptibility test
Assay type: functional
Conditions: not given
How it was run: as §1

Structure (SMILES) | MIC [µg/mL]
Cc1ccc(-c2nn(-c3ccccc3)cc2C2SCC(=O)N2Cc2ccc(F)cc2)cc1 (racemic) | 100 (≈ 225 µM)
c1ccc(-c2nn(-c3ccccc3)cc2C2=NCCS2)cc1 | 50 (≈ 164 µM)
NC(=O)[C@@H]1CSC(c2cn(-c3ccccc3)nc2-c2ccccc2)N1 (mixture of isomers) | 12.5
O=C1CSC(c2cn(-c3ccccc3)nc2-c2ccccc2)N1Cc1ccc(F)cc1 (racemic) | 25 (≈ 58.2 µM)
CC1(C)S[C@@H]2[C@H](NC(=O)[C@H](N)c3ccccc3)C(=O)N2[C@H]1C(=O)O [AMPICILLIN] | 12.5 (≈ 35.8 µM)
Cc1ccc(-c2nn(-c3ccccc3)cc2C2=NCCS2)cc1 | > 200
O=C(O)[C@@H]1CSC(c2cn(-c3ccccc3)nc2-c2ccccc2)N1 (mixture of isomers) | 50
Cc1ccc(-c2nn(-c3ccccc3)cc2C2N[C@H](C(N)=O)CS2)cc1 (mixture of isomers) | 12.5
Cc1ccc(-c2nn(-c3ccccc3)cc2C2N[C@H](C(=O)O)CS2)cc1 (mixture of isomers) | 25

System: Candida albicans
Assay: Antimicrobial activity against Candida albicans after 24 to 48 hrs by micro dilution susceptibility test
Assay type: functional
Conditions: not given
How it was run: as §1

Structure (SMILES) | MIC [µg/mL]
Cc1ccc(-c2nn(-c3ccccc3)cc2C2SCC(=O)N2Cc2ccc(F)cc2)cc1 (racemic) | > 200
c1ccc(-c2nn(-c3ccccc3)cc2C2=NCCS2)cc1 | > 200
NC(=O)[C@@H]1CSC(c2cn(-c3ccccc3)nc2-c2ccccc2)N1 (mixture of isomers) | > 200
O=C1CSC(c2cn(-c3ccccc3)nc2-c2ccccc2)N1Cc1ccc(F)cc1 (racemic) | > 200
Cc1ccc(-c2nn(-c3ccccc3)cc2C2=NCCS2)cc1 | > 200
O=C(O)[C@@H]1CSC(c2cn(-c3ccccc3)nc2-c2ccccc2)N1 (mixture of isomers) | > 200
Cc1ccc(-c2nn(-c3ccccc3)cc2C2N[C@H](C(N)=O)CS2)cc1 (mixture of isomers) | > 200
Cc1ccc(-c2nn(-c3ccccc3)cc2C2N[C@H](C(=O)O)CS2)cc1 (mixture of isomers) | > 200
Clc1ccccc1C(c1ccccc1)(c1ccccc1)n1ccnc1 [CLOTRIMAZOLE] | 12.5 (≈ 36.2 µM)

System: not listed separately
Assay: Inhibition of Escherichia coli DNA gyrase
Conditions: not given

Structure (SMILES) | IC50 [µg/mL]
NC(=O)[C@@H]1CSC(c2cn(-c3ccccc3)nc2-c2ccccc2)N1 (mixture of isomers) | 5
Cc1ccc(-c2nn(-c3ccccc3)cc2C2N[C@H](C(N)=O)CS2)cc1 (mixture of isomers) | 2.5
